This is an account of results in BindingDB's records for doi:10.1021/jm00001a007 (Sandoz Pharma, 1995).

Several values for one entry are separate records, joined by “and”; a condition that tells them apart may be missing. Equal entries are not always repeated. Structures can show the parent of a compound that is named as a salt. Some results are limits rather than exact numbers.

For assay [1], the target named is T1, Alpha-1A adrenergic receptor (Bos taurus, UniProt P18130).
T1 sequence (P18130 whole entry): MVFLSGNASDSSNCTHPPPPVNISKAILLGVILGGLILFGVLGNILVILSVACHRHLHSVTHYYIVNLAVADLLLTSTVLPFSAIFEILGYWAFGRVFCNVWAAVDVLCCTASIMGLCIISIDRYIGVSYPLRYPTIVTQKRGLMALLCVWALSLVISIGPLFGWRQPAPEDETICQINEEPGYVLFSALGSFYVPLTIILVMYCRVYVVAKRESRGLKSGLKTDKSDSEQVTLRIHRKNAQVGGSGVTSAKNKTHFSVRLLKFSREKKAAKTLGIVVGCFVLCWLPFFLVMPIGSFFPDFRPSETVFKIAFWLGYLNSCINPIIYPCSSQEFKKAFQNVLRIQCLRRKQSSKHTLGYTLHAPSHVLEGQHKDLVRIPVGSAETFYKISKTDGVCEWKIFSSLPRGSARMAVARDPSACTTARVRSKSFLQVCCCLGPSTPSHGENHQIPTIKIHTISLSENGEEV
The assay is described as follows: Binding affinity towards Alpha-1 adrenergic receptor of calf brain cortex using [3H]prazosin. Put shortly:
(§1)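 Membranes from fresh calf brain cortex. Nonspecific binding defined with 10 μM phentolamine for α1 ([3H]prazosin) and with 1 μM unlabeled clonidine for α2 ([3H]clonidine). IC50 converted to KD (Cheng–Prusoff), given as pKD.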

Assay [2] concerns the target T2, Alpha-2A adrenergic receptor (Bos taurus, UniProt Q28838).
T2 sequence (Q28838 whole entry): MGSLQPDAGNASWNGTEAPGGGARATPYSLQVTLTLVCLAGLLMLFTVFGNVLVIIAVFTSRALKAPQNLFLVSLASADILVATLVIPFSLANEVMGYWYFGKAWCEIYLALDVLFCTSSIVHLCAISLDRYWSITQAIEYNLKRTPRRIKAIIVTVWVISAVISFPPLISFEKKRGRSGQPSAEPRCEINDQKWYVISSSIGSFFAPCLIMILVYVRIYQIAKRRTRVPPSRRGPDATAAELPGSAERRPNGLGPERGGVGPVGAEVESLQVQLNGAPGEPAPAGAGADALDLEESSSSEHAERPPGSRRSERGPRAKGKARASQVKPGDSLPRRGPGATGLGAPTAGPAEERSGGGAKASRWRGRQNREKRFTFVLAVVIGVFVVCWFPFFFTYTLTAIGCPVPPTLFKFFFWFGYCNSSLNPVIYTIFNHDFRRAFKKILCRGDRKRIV
The assay is described as follows: Binding affinity towards Alpha-2 adrenergic receptor of calf brain cortex using [3H]clonidine. Put shortly:
as §1

Assay [3] has as its target 5-hydroxytryptamine 2A receptor. The assay is described as follows: Binding affinity towards 5-hydroxytryptamine 2A receptor in rat cortex preparations using [3H]ketanserin. An outline of the steps: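 5-HT2 sites: rat cortex for 2A ([3H]ketanserin), porcine choroid plexus for 2C ([3H]mesulergine). Nonspecific binding defined with 10 μM mianserin. Displacement-curve IC50 converted to KD via Cheng–Prusoff; expressed as pKD.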

The target in assay [4] is D(2) dopamine receptor (Bos taurus, UniProt P20288). The assay is described as follows: Binding affinity towards Dopamine receptor D2 of calf striatal tissue using [3H]spiperone. Put shortly:
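Calf striatal membranes, [3H]spiperone. Cinanserin (0.5 μM) masked 5-HT2A sites; nonspecific binding defined with haloperidol (5 μM). Displacement IC50 converted to KD (Cheng–Prusoff), reported as pKD.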

The target of assay [5] is D(1A) dopamine receptor (Bos taurus, UniProt Q95136). The assay is described as follows: Binding affinity towards Dopamine receptor D1 of calf striatal tissue using [3H]SCH-23390. An outline of the steps:
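Calf striatal membranes, [3H]SCH-23390. Nonspecific binding defined with 1 μM unlabeled SCH-23390. IC50 from displacement curves converted via Cheng–Prusoff to KD, expressed as pKD.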

D(2) dopamine receptor, sequence (P20288 whole entry): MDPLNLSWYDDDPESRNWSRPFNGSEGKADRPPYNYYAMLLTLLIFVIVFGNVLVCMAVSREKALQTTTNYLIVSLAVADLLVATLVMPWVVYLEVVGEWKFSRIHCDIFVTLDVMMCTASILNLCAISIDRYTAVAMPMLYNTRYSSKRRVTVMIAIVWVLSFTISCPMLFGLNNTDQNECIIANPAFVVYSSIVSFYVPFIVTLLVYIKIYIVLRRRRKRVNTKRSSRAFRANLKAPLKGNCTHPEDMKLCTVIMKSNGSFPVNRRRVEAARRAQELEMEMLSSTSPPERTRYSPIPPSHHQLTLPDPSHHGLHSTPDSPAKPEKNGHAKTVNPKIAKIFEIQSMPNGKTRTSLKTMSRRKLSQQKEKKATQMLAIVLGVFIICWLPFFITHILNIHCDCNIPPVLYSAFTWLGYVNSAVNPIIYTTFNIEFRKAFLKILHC
D(1A) dopamine receptor, sequence (Q95136 whole entry): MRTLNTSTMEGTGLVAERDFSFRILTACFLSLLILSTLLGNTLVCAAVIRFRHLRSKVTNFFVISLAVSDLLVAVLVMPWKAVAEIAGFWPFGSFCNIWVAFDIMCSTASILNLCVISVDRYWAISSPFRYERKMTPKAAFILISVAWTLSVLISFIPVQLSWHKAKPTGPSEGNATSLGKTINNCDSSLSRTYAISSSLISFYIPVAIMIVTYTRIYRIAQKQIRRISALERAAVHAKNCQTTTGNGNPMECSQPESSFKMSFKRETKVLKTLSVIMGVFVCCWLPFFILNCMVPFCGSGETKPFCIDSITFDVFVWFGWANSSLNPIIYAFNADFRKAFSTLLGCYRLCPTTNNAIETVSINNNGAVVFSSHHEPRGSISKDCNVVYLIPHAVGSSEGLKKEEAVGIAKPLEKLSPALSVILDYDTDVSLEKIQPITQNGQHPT

Take `CN1CC[C@@H]2CN3CCc4cccc(c43)[C@@H]2C1` [SDZ SER 082 FUMARATE]: the Kd was 1000 nM and 999 nM in assay [1]; 999 nM and 1000 nM in assay [2]; 631 nM in assay [3]; < 10000 nM in assay [4]; < 10000 nM in assay [5].

Broadly, the Kd is the constant that tells how readily two partners part at equilibrium. A low value points to tighter binding.
